Our source for the inhibition, Activity and Time values is ChEMBL document CHEMBL3763017, “Synthesis and evaluation of dual antiplatelet activity of bispidine derivatives of N-substituted pyroglutamic acids” (Eur J Med Chem, 2016).

SMILES strings stand for the structures. The source made the active and inactive calls. No cut-off for these calls is given here.

The nature of series [1]: Antiplatelet activity in human platelet rich plasma assessed as inhibition of U46619-induced platelet aggregation at 30 uM preincubated for 5 mins followed by U46619 stimulation by turbidimetry. Format: functional. In a few lines:
(§1)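 Human PRP (1×10^8 platelets/ml) from healthy-donor blood spun at 1000 rpm for 10 min. Pre-treated 5 min with compound or 0.4% DMSO vehicle, then agonist added at 37 °C. Light-transmission aggregometry run at least 5–10 min; % aggregation calculated. Single-point screens at 30 μM, n = 3; mean ± SEM.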

Series [2] deals with Mus musculus. The series is described as follows: Antithrombotic activity in Swiss albino mouse assessed as protection against collagen-epinephrine induced pulmonary thromboembolism at 30 umol/kg, po after 1 hr. It is filed as functional. Put shortly: (§2)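 Male Swiss albino mice (18–22 g) dosed orally in 0.5% carboxymethyl cellulose 1, 2, 4, 6, 12 or 24 h before challenge. Collagen (150 μg/ml) plus adrenaline (50 μg/ml) injected into the tail vein. Dead or hind-limb-paralysed mice counted over 15 min and expressed as % protection. Ten mice per drug group, five for vehicle.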

Series [3] can be described thus: Antiplatelet activity in human platelet rich plasma assessed as inhibition of collagen-induced platelet aggregation at 30 uM preincubated for 5 mins followed by collagen stimulation by turbidimetry. Format: functional. In a few lines:
as §1

The test system of series [4] is Mus musculus. The series is described as follows: Antithrombotic activity in Swiss albino mouse assessed as protection against collagen-epinephrine induced pulmonary thromboembolism at 170 umol/kg, po measured upto 5 hrs. Format: functional. In a few lines: as §2
Series [5] has as its system Mus musculus. The series is described as follows: Toxicity in Swiss albino mouse assessed as bleeding time at 170 umol/kg, po administered as single dose measured up to 24 hrs (reference value: 3.5 +/- 0.3 mins). It is filed as organism-based. Conditions: in vivo.
Series [6] relates to Mus musculus. As to the kind of experiment: Antithrombotic activity in ferric chloride-induced Swiss albino mouse arterial thrombosis model assessed as time to occlusion at 170 umol/kg, po. It is filed as functional, organism-based.
A further series relates to Aorta. The series is described as follows: Inhibition of U46619-induced vasocontraction in Sprague-Dawley rat thoracic aoritc rings at 100 nM (reference value: 89.8 +/- 8.5%). It is filed as functional. Details: scale not given: the % may be the effect or the level left.

On to `Cc1ccc(CN2C(=O)CC[C@H]2C(=O)N2CC3CC(CN(Cc4ccc(Cl)cc4)C3)C2)cc1`, for which the inhibition at 30 µM in series [1] worked out at 81%; in series [3], 67%. In addition, the Activity in the series with Mus musculus [2] is listed as 35%.
Consider `O=C([C@@H]1CCC(=O)N1Cc1ccccc1)N1CC2CC(CN(Cc3ccccc3)C2)C1`, for which, in the series with Mus musculus [2], the Activity amounted to 30%. Moreover, the inhibition at 30 µM in series [3] worked out at 44%.
`Cc1ccc(CN2C(=O)CC[C@H]2C(=O)N2CC3CC(CN(C(=O)c4ccccc4)C3)C2)cc1`: in the series with Mus musculus [2], the Activity was 40%. Further, the inhibition at 30 µM in series [3] turned out to be 20.5%.
On the same counts, the results for `O=C(c1ccccc1)N1CC2CC(C1)CN(C(=O)[C@@H]1CCC(=O)N1Cc1ccccc1Br)C2` are 60% and 25.6%.
On the same counts, the results for `CC(C)(C)OC(=O)N1CC2CC(C1)CN(C(=O)[C@@H]1CCC(=O)N1Cc1ccccc1Br)C2` are 50% and 2%.
On the same counts, the results for `COc1ccc(CN2C(=O)CC[C@H]2C(=O)N2CC3CC(CN(C(=O)OC(C)(C)C)C3)C2)cc1` are 45% and 10%.
With `O=C([C@@H]1CCC(=O)N1Cc1ccc(Cl)cc1)N1CC2CC(CN(Cc3ccccc3)C2)C1`, the inhibition at 30 µM in series [1] was found to be 80%; in series [3] it was 52%. The Activity in the series with Mus musculus [2] is listed as 30%.
Take `Cc1ccc(CN2C(=O)CC[C@H]2C(=O)N2CC3CC(CN(Cc4ccccc4)C3)C2)cc1`: in the series on Mus musculus [2], the Activity is 25%. Further, the inhibition at 30 µM in series [3] worked out at 7%.
For `CC(C)(C)OC(=O)N1CC2CC(C1)CN(C(=O)[C@@H]1CCC(=O)N1Cc1ccc(C#N)cc1)C2` the same measures were 55% and 11%.
Take `O=C([C@@H]1CCC(=O)N1S(=O)(=O)c1ccccc1)N1CC2CC(CN(Cc3ccccc3)C2)C1`: in the series with Mus musculus [2], the Activity turned out to be 30%. In series [3], the inhibition at 30 µM is 29%.
On the same counts, the results for `CC(C)(C)OC(=O)N1CC2CC(C1)CN(C(=O)[C@@H]1CCC(=O)N1Cc1ccc(Cl)cc1)C2` are 30% and 6%.
`CC(=O)Oc1ccccc1C(=O)O` [ASPIRIN]: in the series with Mus musculus [4], the Activity is recorded as 40%. In addition, the Time in the series with Mus musculus [5] is 6.6 min. Further, the outcome in the series on Mus musculus [6] was inactive.
In the case of `Cc1ccc(CN2C(=O)CC[C@H]2C(=O)N2CC3CC(CN(Cc4ccc(Br)cc4)C3)C2)cc1`, the values for the inhibition at 30 µM in series [1] and in series [3] were 52% and 61%, respectively. Further, the Activity in the series on Mus musculus [2] is 50%.
Take `CC(C)(C)OC(=O)N1CC2CC(C1)CN(C(=O)[C@@H]1CCC(=O)N1Cc1c(Cl)cccc1Cl)C2`: the Activity in the series on Mus musculus [2] is 30%. Besides, in series [3], the inhibition at 30 µM turned out to be 3%.
For `CC(C)(C)OC(=O)N1CC2CC(C1)CN(C(=O)[C@@H]1CCC(=O)N1Cc1ccccc1)C2` the same measures were 40% and 6%.
As for `O=C(O)CCC/C=C\C[C@@H]1[C@H](CNNC(=O)Nc2ccccc2)[C@H]2CC[C@@H]1O2`, the Activity in the series with Aorta worked out at 8.4%.
On to `O=C([C@@H]1CCC(=O)N1Cc1c(Cl)cccc1Cl)N1CC2CC(CN(Cc3ccccc3)C2)C1`, for which the inhibition at 30 µM amounted to 85% in series [1] and 68% in series [3]. In the series on Mus musculus [2], the Activity was 40%.
On to `Cc1ccc(CN2C(=O)CC[C@H]2C(=O)N2CC3CC(CN(Cc4ccccc4Br)C3)C2)cc1`, for which the inhibition at 30 µM in series [1] turned out to be 70%; in series [3], 67%. Moreover, the Activity in the series on Mus musculus [2] is 30%.
As for `COc1ccc(CN2C(=O)CC[C@H]2C(=O)N2CC3CC(CN(Cc4ccccc4)C3)C2)cc1`, the Activity in the series on Mus musculus [2] is on record as 30%. The inhibition at 30 µM in series [3] stood at 10%.
With `Cc1ccc(CN2C(=O)CC[C@H]2C(=O)N2CC3CC(CN(C(=O)OC(C)(C)C)C3)C2)cc1`, the Activity with Mus musculus [2] was 40%. In addition, in series [3], the inhibition at 30 µM stood at 25%.
On the same counts, the results for `O=C([C@@H]1CCC(=O)N1Cc1ccc(Br)cc1)N1CC2CC(CN(Cc3ccccc3)C2)C1` are 40% and 57%.
For `Cc1ccc(CN2C(=O)CC[C@H]2C(=O)N2CC3CC(C2)CN(S(=O)(=O)c2ccc(C)cc2)C3)cc1` the same measures were 40% and 37.5%.
For `CC(C)(C)OC(=O)N1CC2CC(C1)CN(C(=O)[C@@H]1CCC(=O)N1Cc1cccc3ccccc13)C2` the same measures were 30% and 11%.
As to `Cc1ccc(S(=O)(=O)N2CC3CC(CN(C(=O)[C@@H]4CCC(=O)N4Cc4ccccc4Br)C3)C2)cc1`, the Activity in the series with Mus musculus [2] was 55%. Moreover, in series [3], the inhibition at 30 µM amounted to 16.8%.
